Experimental data: publication PMC10213863 (Cell Reports Medicine, 2023)

Assays:
[1] = tested on: NZB/W F1 mice; experiment: Mouse NZB/W F1 model of lupus, MHV370 in food; assay type: in vivo
Method in brief: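 NZB/W F1 mice entered at 23 weeks and were randomized into groups of 14 (mean proteinuria 0.1–0.5 mg/mL). They were dosed with test compound in food. Weight was recorded twice weekly; proteinuria weekly by quantitative protein assay (BSA standard). Serum IgG autoantibodies were measured by ELISA at 1:100 or 1:300, with DWEYS peptide for NMDAR, HRP anti-IgG (1:10′000) and TMB. Kidney IgG was stained by IHC; positive/total area was averaged over ten sections per mouse.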

[2] = molecular target: T1, TLR9 (Homo sapiens, UniProt Q9NR96); experiment: Human whole blood assay, ODN-IFN-α; assay type: cell-based
T1 sequence (Q9NR96 26-1032): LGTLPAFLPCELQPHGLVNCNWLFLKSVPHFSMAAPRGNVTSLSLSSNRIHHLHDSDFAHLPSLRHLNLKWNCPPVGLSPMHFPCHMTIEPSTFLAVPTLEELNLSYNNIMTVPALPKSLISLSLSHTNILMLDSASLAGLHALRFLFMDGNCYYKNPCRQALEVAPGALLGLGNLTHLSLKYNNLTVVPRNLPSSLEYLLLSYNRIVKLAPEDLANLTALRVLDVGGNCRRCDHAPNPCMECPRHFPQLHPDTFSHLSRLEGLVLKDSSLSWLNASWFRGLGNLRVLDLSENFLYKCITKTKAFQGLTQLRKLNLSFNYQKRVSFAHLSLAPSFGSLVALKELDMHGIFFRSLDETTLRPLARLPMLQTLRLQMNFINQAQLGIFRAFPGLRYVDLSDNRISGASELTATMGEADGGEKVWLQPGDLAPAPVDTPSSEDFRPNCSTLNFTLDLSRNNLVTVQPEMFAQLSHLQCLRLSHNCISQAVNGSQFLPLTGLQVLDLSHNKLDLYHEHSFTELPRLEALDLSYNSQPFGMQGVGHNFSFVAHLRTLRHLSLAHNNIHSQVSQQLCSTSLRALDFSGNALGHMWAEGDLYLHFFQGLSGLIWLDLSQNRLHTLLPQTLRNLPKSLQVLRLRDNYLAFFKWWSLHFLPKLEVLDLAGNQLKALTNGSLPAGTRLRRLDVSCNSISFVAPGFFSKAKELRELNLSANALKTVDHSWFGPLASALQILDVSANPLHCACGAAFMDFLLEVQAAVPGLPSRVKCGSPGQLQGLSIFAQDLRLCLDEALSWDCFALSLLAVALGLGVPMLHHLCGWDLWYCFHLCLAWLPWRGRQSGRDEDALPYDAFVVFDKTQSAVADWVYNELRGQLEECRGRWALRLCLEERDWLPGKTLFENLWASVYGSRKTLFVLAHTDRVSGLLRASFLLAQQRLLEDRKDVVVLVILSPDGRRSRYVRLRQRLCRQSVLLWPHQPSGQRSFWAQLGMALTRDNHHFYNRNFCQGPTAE
Method in brief: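 Fresh human blood or 129/Sv mouse blood was taken into citrate and diluted 1:1 with RPMI1640. It was pre-incubated 30 min at 37°C, 5% CO2 with increasing concentrations of test compound or 0.25% v/v DMSO (final). Blood was then stimulated with TLR agonists at doses from earlier work, or with R848 (3 μM), and cytokines were quantified. Viability was checked by ATPlite luminescence.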

[3] = tested on: TMPD-induced peritonitis in Balb/c mice; experiment: Mouse TMPD peritonitis; assay type: in vivo; settings: prophylactic oral b.i.d.
Method in brief: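 Female Balb/c mice (5 per group) were dosed orally b.i.d. from day −1 with test compound in 0.5% MC/0.5% Tween80, or vehicle. On day 0 they were injected i.p. with 0.5 mL TMPD; naive mice were controls. Peritoneal lavage (HBSS, 2% FBS) supernatants were assayed for CCL2 by ELISA. Inflammatory monocytes were counted by flow (live/dead, CD11b, Ly6C, Ly6G). ISGs were measured by qPCR (2−ΔΔCt vs HPRT, triplicates), averaged and normalized to naive = 100%.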

[4] = tested on: immune-complex stimulated ISG panel in PBMCs; experiment: Five-gene ISG panel in PBMCs stimulated with SLE immune complexes; assay type: cell-based, human; settings: MHV370 0.1 μM
Method in brief: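 PBMCs were pre-treated 30 min with test compound, HCQ or 0.1% DMSO, then stimulated 20 h with SLE serum pre-complexed with U-937 necrotic extract. RNA was extracted and ISGs quantified by qRT-PCR with the 2−ΔΔCt method against 18S rRNA, using biological replicates. Global ISG induction was derived by normalizing each ISG's relative induction to 100%.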

[5] = molecular target: TLR5 (Homo sapiens, UniProt O60602); experiment: Human PBMC cytokine secretion, TLR5 agonist; assay type: cell-based; settings: human PBMCs; up to 10 μM; n = 5 donors, data not shown
Method in brief: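 Human PBMCs were pre-incubated 30 min with test compound, then stimulated with the respective TLR or IL-1R agonist at doses from earlier work. Cytokines in supernatants were quantified by immunoassay. Viability across the dose range was checked by CellTiter-Glo.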

[6] = molecular target: TLR2/6 (Homo sapiens, UniProt O60603+Q9Y2C9); experiment: Ramos Blue reporter B cell line, FSL-1 stimulation; assay type: cell-based; settings: Ramos cells; up to 10 μM; n = 4, data not shown
Method in brief: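 Ramos Blue B reporter cells were pre-treated 30 min at 37°C, 5% CO2 with increasing concentrations of test compound or 0.25% v/v DMSO. They were then stimulated with the respective agonist, and reporter activity was read.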

[7] = tested on: B cell receptor; experiment: B cell receptor-mediated activation in human blood; assay type: cell-based; settings: up to 16 μM; n = 2, data not shown
Method in brief: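 Heparinized human blood was given a 3-fold serial dilution of test compound, top 16 μM, for 1.5 h at 37°C. B cells were then activated with 50 μg/mL anti-human IgM for 20 min at 37°C. Samples were lysed/fixed and permeabilized, then stained for pAkt([…]) and CD20. Readout was by flow cytometry.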

[8] = 0.1% MHV370 in food, kidney histology
[9] = MHV370-laced food, at termination

TLR2/6, sequence (O60603 21-784): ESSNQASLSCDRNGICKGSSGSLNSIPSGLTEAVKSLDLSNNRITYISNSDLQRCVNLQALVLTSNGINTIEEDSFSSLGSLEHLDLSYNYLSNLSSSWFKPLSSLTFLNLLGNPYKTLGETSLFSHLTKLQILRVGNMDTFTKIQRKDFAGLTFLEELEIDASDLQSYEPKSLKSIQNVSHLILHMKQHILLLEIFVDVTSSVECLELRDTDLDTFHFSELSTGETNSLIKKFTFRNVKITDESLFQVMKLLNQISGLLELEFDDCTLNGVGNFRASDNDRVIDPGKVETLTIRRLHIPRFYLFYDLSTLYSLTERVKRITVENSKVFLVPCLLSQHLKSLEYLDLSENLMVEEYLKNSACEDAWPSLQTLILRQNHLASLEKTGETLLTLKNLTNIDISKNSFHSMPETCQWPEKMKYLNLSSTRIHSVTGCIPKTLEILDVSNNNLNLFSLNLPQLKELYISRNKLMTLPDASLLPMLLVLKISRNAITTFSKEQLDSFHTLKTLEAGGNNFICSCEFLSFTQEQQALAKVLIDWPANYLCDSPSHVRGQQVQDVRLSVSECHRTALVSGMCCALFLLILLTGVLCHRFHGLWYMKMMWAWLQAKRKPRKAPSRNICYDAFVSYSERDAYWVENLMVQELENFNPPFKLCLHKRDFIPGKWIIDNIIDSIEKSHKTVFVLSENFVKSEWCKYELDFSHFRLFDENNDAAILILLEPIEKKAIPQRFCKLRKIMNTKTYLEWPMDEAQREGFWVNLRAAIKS
TLR2/6, sequence (Q9Y2C9 32-796): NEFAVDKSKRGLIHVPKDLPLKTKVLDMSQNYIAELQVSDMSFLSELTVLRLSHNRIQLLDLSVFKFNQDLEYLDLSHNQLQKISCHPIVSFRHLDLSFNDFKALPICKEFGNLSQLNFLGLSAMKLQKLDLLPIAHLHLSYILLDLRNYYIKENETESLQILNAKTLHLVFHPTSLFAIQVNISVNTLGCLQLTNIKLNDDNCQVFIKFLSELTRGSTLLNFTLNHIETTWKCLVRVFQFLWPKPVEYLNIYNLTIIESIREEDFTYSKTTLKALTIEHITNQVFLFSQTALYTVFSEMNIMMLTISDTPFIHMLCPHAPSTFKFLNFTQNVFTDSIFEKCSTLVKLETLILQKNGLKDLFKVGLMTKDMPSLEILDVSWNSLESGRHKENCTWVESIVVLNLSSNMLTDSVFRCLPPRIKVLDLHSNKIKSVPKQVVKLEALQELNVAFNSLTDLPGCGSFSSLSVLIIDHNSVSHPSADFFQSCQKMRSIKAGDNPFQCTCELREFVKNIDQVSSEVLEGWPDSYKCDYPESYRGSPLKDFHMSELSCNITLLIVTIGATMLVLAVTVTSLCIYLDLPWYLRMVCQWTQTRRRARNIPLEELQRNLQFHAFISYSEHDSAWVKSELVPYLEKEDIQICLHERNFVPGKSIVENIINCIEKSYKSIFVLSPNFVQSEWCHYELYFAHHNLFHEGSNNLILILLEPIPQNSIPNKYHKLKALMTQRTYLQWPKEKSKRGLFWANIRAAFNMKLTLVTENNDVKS
TLR5, sequence (O60602 21-858): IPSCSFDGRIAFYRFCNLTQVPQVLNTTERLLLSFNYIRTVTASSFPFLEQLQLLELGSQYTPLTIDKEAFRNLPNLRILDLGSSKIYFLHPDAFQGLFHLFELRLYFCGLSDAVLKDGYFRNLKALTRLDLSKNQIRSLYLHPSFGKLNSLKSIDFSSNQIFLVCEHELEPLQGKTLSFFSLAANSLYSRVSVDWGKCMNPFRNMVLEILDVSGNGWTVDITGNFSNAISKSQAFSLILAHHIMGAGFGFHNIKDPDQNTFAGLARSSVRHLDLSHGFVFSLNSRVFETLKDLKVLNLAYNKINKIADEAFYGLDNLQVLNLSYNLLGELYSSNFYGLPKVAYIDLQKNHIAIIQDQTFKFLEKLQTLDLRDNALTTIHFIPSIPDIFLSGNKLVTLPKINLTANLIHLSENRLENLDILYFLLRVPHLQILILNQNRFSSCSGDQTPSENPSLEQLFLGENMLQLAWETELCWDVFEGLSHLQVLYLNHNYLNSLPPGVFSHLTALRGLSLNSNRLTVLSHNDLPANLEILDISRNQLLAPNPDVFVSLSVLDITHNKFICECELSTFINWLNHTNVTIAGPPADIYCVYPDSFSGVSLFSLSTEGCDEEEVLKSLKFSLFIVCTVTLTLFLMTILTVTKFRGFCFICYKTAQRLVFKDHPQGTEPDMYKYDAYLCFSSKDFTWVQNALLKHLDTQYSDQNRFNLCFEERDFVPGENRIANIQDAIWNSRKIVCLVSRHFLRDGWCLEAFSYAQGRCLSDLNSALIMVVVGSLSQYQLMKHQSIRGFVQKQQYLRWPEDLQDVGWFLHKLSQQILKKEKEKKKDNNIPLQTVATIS

**Q.** With `Cc1cc(N2CCc3c(c(C)nn3CC34CCC(NC(=O)[C@@H]5COCCN5)(CC3)CC4)C2)c2cnn(C)c2n1` [MHV370, (S)-N-(4-((5-(1,6-dimethyl-1H-pyrazolo[3,4-b]pyridin-4-yl)-3-methyl-4,5,6,7-tetrahydro-1H-pyrazolo[4,3-c]pyridin-1-yl)methyl)bicyclo[2.2.2]octan-1-yl)morpholine-3-carboxamide] as the compound, how does the “inhibition of proteinuria at low dose” value ([1]; 0.01% MHV370 in food) read?
**A.** already achieved

**Q.** And the “IgG deposits in the glomeruli” value [1, 8]?
**A.** reduced

**Q.** And the glomerulopathy [1, 8]?
**A.** reduced

**Q.** And the “infiltration of kidneys with CD45R+ B cells” value [1, 8]?
**A.** reduced

**Q.** And the “infiltration of kidneys with CD138+ plasma cells” value [1, 8]?
**A.** reduced

**Q.** What about the proteinuria ([1]; MHV370-laced food) of the same compound?
**A.** effectively prevented

**Q.** What about the “blood urea nitrogen (BUN)” value [1, 9] of the same compound?
**A.** moderately reduced

**Q.** What about the “serum levels of CXCL13” value [1, 9] of the same compound?
**A.** significantly reduced

**Q.** What about the “IgG autoantibody levels against NMDAR” value ([1]; serum at termination) of the same compound?
**A.** reduced

**Q.** What about the “IgG autoantibody levels against Smith (Sm)” value ([1]; serum at termination) of the same compound?
**A.** reduced

**Q.** What about the “IgG autoantibody levels against ribosomal P (RiboP)” value ([1]; serum at termination) of the same compound?
**A.** reduced

**Q.** And the “serum antibodies against double-stranded DNA (dsDNA)” value ([1]; serum at termination)?
**A.** not reduced

**Q.** What about the “serum antibodies against histones” value ([1]; serum at termination) of the same compound?
**A.** not reduced

**Q.** And the IC50 [2]?
**A.** 1320 nM

**Q.** And the “ex vivo stimulated PD marker CD69 in peripheral blood” value [3]?
**A.** reduced in peripheral blood of mice in a dose-dependent manner

**Q.** And the “panel of ISGs in peritoneal cells and blood” value [3]?
**A.** dose-dependently suppressed

**Q.** What about the “inflammatory monocytes and CCL2 in the peritoneum” value ([3]; day 7) of the same compound?
**A.** dose-dependent reduction

**Q.** And the “expression of a five-panel ISG signature” value [4]?
**A.** strongly suppressed

**Q.** And the “interference with cytokine secretion, TLR5 agonist” value [5]?
**A.** did not significantly interfere

**Q.** What about the “interference with TLR2/6-driven activity” value [6] of the same compound?
**A.** did not interfere

**Q.** What about the “activation of B cell responses via the B cell receptor” value [7] of the same compound?
**A.** unaffected
